Laboratory results taken from ChEMBL document CHEMBL4251713, “Bioassay- and Chemistry-Guided Isolation of Scalemic Caged Prenylxanthones from the Leaves of Garcinia bracteata” (2018).
Structures can show the parent of a compound that is named as a salt.

Experiments:
HL-60 = assay: Growth inhibition of human HL60 cells measured after 3 days by trypan blue assay; type: functional; settings: HL-60, 72 h
Summary of the method: (§1)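 Human leukemia cells exposed to compound for 3 days. Growth assessed by trypan blue method with total cell counts, and inhibition calculated relative to untreated control cells. GI50 taken as the concentration giving 50% growth inhibition. Doxorubicin hydrochloride and gambogic acid included as positive controls.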

K562 = assay: Growth inhibition of human K562 cells measured after 3 days by trypan blue assay; type: functional; settings: K562, 72 h; summary of the method: as §1

Row | SMILES | GI50 (HL-60) [nM] | GI50 (K562) [nM]
1 | C=CC(C)(C)c1c(O)cc(O)c2c1O[C@]13[C@H](C2=O)[C@@H](OC)[C@@H]2C[C@H]1C(C)(C)O[C@@]3(/C=C/C(C)(C)O)C2=O | 8800 | 3800
2 | CC(C)=CCC12OC(C)(C)C3CC4(Oc5c(c(O)cc6c5C(C)(C)[C@@H](C)O6)C(=O)C4=CC31)C2=O (some centres undefined) | 700 | 1700
3 | C=CC(C)(C)c1c(O)cc(O)c2c1OC13C(=CC4CC1C(C)(C)OC3(CC=C(C)C)C4=O)C2=O (centres undefined) | 400 | 1000
4 | C=CC(C)(C)c1c(O)cc(OC)c2c1OC13C(C2=O)[C@@H](OC)[C@@H]2C[C@H]1C(C)(C)O[C@@]3(CC=C(C)C)C2=O (some centres undefined) | 3400 | 1600
5 | C=CC(C)(C)c1c(O)cc(O)c2c1O[C@]13CC4[C@H]([C@@H](OC)C1C2=O)[C@@](CC=C(C)C)(OC4(C)C)C3=O (some centres undefined) | 6500 | 3500
6 | C=CC(C)(C)c1c(O)cc(O)c2c1OC13CC4C(C=C1C2=O)C(CC=C(C)C)(OC4(C)C)C3=O (centres undefined) | 800 | 1300
7 | CC(C)=CC[C@@]12OC(C)(C)C3C[C@H](C=C4C(=O)c5c(O)cc6c(c5O[C@]431)C(C)(C)[C@H](C)O6)C2=O | 1900 | 3600
8 | C=CC(C)(C)c1c(O)cc(O)c2c1O[C@]13C(C2=O)[C@@H](OC)[C@@H]2C[C@H]1C(C)(C)O[C@@]3(CC=C(C)C)C2=O (some centres undefined) | 7300 | 3400
9 | CC(C)=CCC[C@]1(C)C=Cc2c(O)c3c(c(CC=C(C)C)c2O1)O[C@]12C(=C[C@@H]4C[C@H]1C(C)(C)O[C@@]2(C/C=C(/C)C(=O)O)C4=O)C3=O [GAMBOGIC ACID] | 300 | 600

Further molecules by falling GI50 (HL-60), results first:

Row | GI50 (HL-60) [nM] | GI50 (K562) [nM] | SMILES
10 | 4500 | 2100 | C=CC(C)(C)c1c(O)cc(O)c2c1O[C@]13[C@H](C2=O)[C@@H](OCC)[C@@H]2C[C@H]1C(C)(C)OC3(CC=C(C)C)C2=O
11 | 1200 | 2100 | CC(C)=CC[C@@]12OC(C)(C)[C@H]3C[C@H](C=C4C(=O)c5c(O)cc6c(c5O[C@]431)C(C)(C)[C@@H](C)O6)C2=O
12 | 1100 | 2100 | CC(C)=CC[C@@]12OC(C)(C)[C@H]3C[C@H](C=C4C(=O)c5c(O)cc6c(c5O[C@]431)C(C)(C)[C@H](CO)O6)C2=O
13 | 1100 | 2100 | CC(C)=CC[C@@]12OC(C)(C)[C@H]3C[C@H](C=C4C(=O)c5c(O)cc6c(c5O[C@]431)C(C)(C)[C@@H](CO)O6)C2=O
14 | 1000 | 1500 | C=CC(C)(C)c1c(OC)cc(O)c2c1OC13CC4C(C=C1C2=O)C(CC=C(C)C)(OC4(C)C)C3=O (centres undefined)
15 | 900 | 1600 | CC(C)=CCC12OC(C)(C)C3CC4(Oc5c(c(O)cc6c5C(C)(C)[C@H](C)O6)C(=O)C4=CC31)C2=O (some centres undefined)
16 | 200 | 800 | C=CC(C)(C)c1c(OC)cc(O)c2c1OC13C(=CC4CC1C(C)(C)OC3(CC=C(C)C)C4=O)C2=O (centres undefined)
17 | 20 | 20 | COc1cccc2c1C(=O)c1c(O)c3c(c(O)c1C2=O)C[C@@](O)(C(=O)CO)C[C@@H]3O[C@H]1C[C@H](N)[C@H](O)[C@H](C)O1 [DOXORUBICIN HYDROCHLORIDE]
